A short description of data set [1]: Inhibition of human SPP expressed in human U2OS cells using EGFP-labeled EnvSigSeq-SEAP as substrate after 24 hrs by Hoechst staining based high content imaging assay. In kind it is cell-based. An outline of the steps: (§1)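 Stable U-2 OS lines expressing human SPPL2a, SPPL2b or SPP constitutively (mouse SPPL2a line analogous, mouse TNFα(aa1-77)-NTF-EGFP-NLS) with doxycycline-inducible EGFP substrate. 3000 cells/well, 3−4 h, then 11-point inhibitor 100 μM to 1 nM, 0.9% DMSO, 5 μg/mL doxycycline, 24 h 37 °C. PFA fixed, Hoechst nuclei; nuclear minus cytoplasmic EGFP intensity; inhibition vs 0.5 μM reference and DMSO; IC50 by nonlinear regression.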

In a further data set the test system is Rattus norvegicus. The data set can be described thus: Dose normalized Cmax in Wistar rat at 10 mg/kg, po bid measured up to 1 hr by LC/MS/MS analysis. It counts as ADME, organism-based, Wister. The following applies: in vivo.
The next data set has as its system Mus musculus. The data set can be described thus: Immunomodulatory activity in mouse assessed as reduction in marginal zone B cells in splenocyte at 3 to 30 mg/kg administered via oral gavage bid at 8 and 16 hrs dosing interval between first and second dose respectively for 11 days measured 16 hrs post last dose on day 12 by flow cytometry. It counts as functional, organism-based. The method, boiled down: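 Mice gavaged with compound in 0.5% MC:0.5% Tween or PEG:D5W 3:1. Spleens dissociated in GentleMACS, filtered at 40 μm, ACK red-cell lysis, counted; 1 × 10^6 splenocytes stained 30 min on ice in HBSS/2% FBS/5 mM EDTA with antimouse panels for B-cell subsets (B220, CD21, CD23, IgM, IgD) or dendritic cells (PDCA1, CD11c, MHCII, lineage markers); analyzed on Fortessa flow cytometer.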
For orientation: A flow cytometer gives signals particle by particle.

Data set [2] is described as follows: Total plasma concentration in mouse at 30 mg/kg administered via oral gavage measured after 16 hrs post dose by LC/MS/MS analysis. In kind it is ADME, organism-based. An outline of the steps: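 Mice dosed by oral gavage in 0.5% MC:0.5% Tween or PEG:D5W 3:1. 50 μL blood taken retro-orbitally into LiHep tubes; in chronically dosed animals the trough sample came before the morning dose. Kept on ice, plasma separated by centrifugation at 2823g, 5 min, stored at −20 °C until analysis.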

Data set [3] addresses T1, Signal peptide peptidase-like 2A (Mus musculus) (UniProt Q9JJF9).
T1 sequence (whole entry): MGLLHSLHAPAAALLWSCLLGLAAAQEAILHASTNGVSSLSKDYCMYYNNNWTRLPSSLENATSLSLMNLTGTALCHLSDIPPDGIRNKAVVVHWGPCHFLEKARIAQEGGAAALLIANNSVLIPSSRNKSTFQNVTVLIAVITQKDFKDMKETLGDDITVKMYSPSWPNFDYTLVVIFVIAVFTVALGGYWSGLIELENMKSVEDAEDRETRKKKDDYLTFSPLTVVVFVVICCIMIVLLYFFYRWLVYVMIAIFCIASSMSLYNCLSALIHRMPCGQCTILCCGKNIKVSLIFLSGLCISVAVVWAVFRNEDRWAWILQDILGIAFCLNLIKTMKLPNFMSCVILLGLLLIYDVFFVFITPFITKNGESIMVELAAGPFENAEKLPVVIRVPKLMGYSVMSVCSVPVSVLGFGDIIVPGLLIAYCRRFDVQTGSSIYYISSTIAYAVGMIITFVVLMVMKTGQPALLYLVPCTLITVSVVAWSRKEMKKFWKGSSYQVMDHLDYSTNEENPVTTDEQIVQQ
The following applies: 2 uM.

The nature of data set [4]: Drug uptake in Lewis rat spleen at 10 mg/kg, po bid after 24 hrs by LC/MS/MS analysis. It counts as ADME, organism-based. The following applies: read-out: Drug uptake.
Data set [5] addresses T2, Signal peptide peptidase-like 2A (Homo sapiens, UniProt Q8TCT8).
T2 sequence (Q8TCT8 whole entry): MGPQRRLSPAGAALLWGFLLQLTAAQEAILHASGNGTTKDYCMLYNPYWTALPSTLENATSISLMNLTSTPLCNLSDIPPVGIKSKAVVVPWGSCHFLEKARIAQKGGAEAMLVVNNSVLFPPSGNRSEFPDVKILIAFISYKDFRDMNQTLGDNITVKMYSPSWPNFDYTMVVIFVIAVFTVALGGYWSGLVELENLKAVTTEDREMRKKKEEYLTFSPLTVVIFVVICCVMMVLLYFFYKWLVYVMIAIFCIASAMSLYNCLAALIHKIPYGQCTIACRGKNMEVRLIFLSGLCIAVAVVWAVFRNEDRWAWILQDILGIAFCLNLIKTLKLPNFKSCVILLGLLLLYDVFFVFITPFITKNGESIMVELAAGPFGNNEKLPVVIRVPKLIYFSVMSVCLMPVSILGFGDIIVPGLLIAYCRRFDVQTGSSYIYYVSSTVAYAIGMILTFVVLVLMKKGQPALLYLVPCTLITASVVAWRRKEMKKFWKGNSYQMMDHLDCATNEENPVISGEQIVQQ
The data set is described as follows: Inhibition of human SPPL2a expressed in human U2OS cells using EGFP-labeled TNFalpha (1 to 76 residues) NTF as substrate after 24 hrs by Hoechst staining based high content imaging analysis. In kind it is cell-based. The method, boiled down: as §1

Data set [6] in a line: Drug uptake in Lewis rat spleen at 1 mg/kg, po bid after 24 hrs by LC/MS/MS analysis. It counts as ADME, organism-based. The following applies: read-out: Drug uptake.
The target of data set [7] is T1, Signal peptide peptidase-like 2A (Mus musculus). The data set can be described thus: Reversible inhibition of SPPL2a in mouse A20 cells assessed as increase in CD74/p8 accumulation at 2 uM preincubated for 16 hrs followed by compound wash out measured up to 2 hrs by Western blot method. In kind it is cell-based.
Data set [8] in a line: Selectivity ratio of IC50 for human gamma-secretase expressed in HEK293 cells to IC50 for human SPPL2a expressed in HEK293 cells. An outline of the steps: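 HEK293 transiently transfected: SPPL2a arm with human SPPL2a, VP16-TNFα(aa1-76)-NTF and Gal4-luciferase; γ-secretase arm with human Notch1-VP16-Gal4 plus reporter (endogenous γ-secretase). Compound added 3 h after plating, 10 μM–0.3 nM final, triplicate, 24 h at 37 °C; luminescence read. IC50 from concentration vs normalised luminescence; ratio of the two IC50s.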

Data set [9] can be described thus: Stability in rat liver microsomes at […] preincubated for 3 mins followed by NADPH addition measured after 1 hr in presence of GSH and [13C2-15N-glycine]-GSH by HPLC/MS method. It counts as ADME, microsome. The settings on record: read-out: Stability.
A short description of data set [10]: Drug uptake in mouse spleen at 100 mg/kg, po administered as single dose after 4 hrs by LC/MS/MS analysis. The following applies: read-out: Drug uptake. It counts as ADME, organism-based.
In data set [11] the target is T3, Signal peptide peptidase-like 2A (Mus musculus, UniProt Q9JJF9).
T3 sequence (Q9JJF9 whole entry): T1 sequence (whole entry)
The data set is described as follows: Inhibition of SPPL2a in mouse whole blood assessed as increase in CD74/p8 accumulation after 5.5 hrs by Western bot method. The method, boiled down: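 Mouse whole blood (200 μL) with compound from 20× stock, 0.5% DMSO final, 5.5 h at 37 °C, 5% CO2 with rotation. RBC lysis, washes, lysis in Tris pH 6.8/Triton/deoxycholate buffer; Western blot with rat anti-mouse CD74 (In-1); p8 band intensity normalized to CD74 full-length/β-actin for dose response.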

Data set [12] can be described thus: Total plasma concentration in mouse at 10 mg/kg, po administered as single dose after 4 hrs by LC/MS/MS analysis. It counts as ADME, organism-based.

pIC50: −log10 of the molar value. Activity calls are given as the source filed them. The rule behind the calls is not given here.

Take `Cc1ncc(F)cc1NC(=O)C[C@H](C(=O)N[C@@H]1C(=O)N2CC3(CC3)CN2C(=O)c2ccccc21)C1CC1`: the pIC50 (usually the negative decadic logarithm of the IC50, by convention in mol/L) is 5.43 in data set [1] and 6.80 in data set [5]. The compound also showed a Cmax/dose in the data set with Rattus norvegicus of 805 nM. Also, the result in the data set on Mus musculus was Active. Besides, the concentration at 16 h in [2] was 136 nM. The inhibition result in data set [3] was “inactive”. Moreover, the concentration at 24 h in data set [4] was 2400 nM; in [6], 330 nM.

As for `Cc1ccccc1NC(=O)C[C@@H](C)C(=O)N[C@@H]1C(=O)N2CCCN2Cc2ccccc21`, the inhibition result in data set [7] was “Active”. Also, in data set [8], the “Ratio IC50” value came to 52. Moreover, in data set [9], the remaining at 1 h amounted to 93.2%. Further, the concentration at 4 h in data set [10] is 1440 nM; in [12] it was 57 nM. The pIC50 in data set [11] is 6.26.

The values above are taken from ChEMBL document CHEMBL4043282, “Discovery of the First Potent, Selective, and Orally Bioavailable Signal Peptide Peptidase-Like 2a (SPPL2a) Inhibitor Displaying Pronounced Immunomodulatory Effects In Vivo” (J Med Chem, 2018).
